Source: PubChem
Only some compounds are listed: those with a hit (about 4% of all), similar ones and a draw of the others.
TAAR1 agonist: human TAAR1 agonists, primary screen, Fluo-8 calcium fluorescence, CHO RD-HGA16 cells; actives 0.99% (n = 360,000); activation, % at 3 µM; Trace amine-associated receptor 1 (Homo sapiens), Q96RJ0; vehicle wells 0%, saturating PEA agonist 100%;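 active means activation above the mean activation of all test compounds in the run plus 3 SD, cut at about 38% in these data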
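Test system: RD-HGA16 (CHO) cells co-expressing Gα16 and hTAAR1 / Benchmarks: DMSO vehicle as 0%, PEA at EC100 as 100% / Repeats: no replicates (n 1) / Measure: % activation from peak over basal fluorescence ratio, DMSO-to-PEA scaled / Timing: 17-24 h plating, Fluo-8 75 min 37 °C, 30 min RT / Technique: kinetic Fluo-8 calcium fluorescence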
NTR1 ag: agonists of human NTR1, primary screen, imaging, U2OS cells, beta-arrestin-GFP, high content. NTR1-U2OS beta-arrestin-GFP spot imaging, agonist mode. activation, % at 20 µM. actives 0.17% (n = 330,000);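 active means activation at or above 40% of the spot to cytoplasm intensity ratio, with at least 20 cells analyzed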
TAAR1 antagonist: human TAAR1 antagonists, primary screen, Fluo-8 calcium fluorescence, CHO RD-HGA16 cells; antagonist; inhibition, % at 3 µM; actives 1.5% (n = 360,000); AID 624466, 2012;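 active means inhibition above a per-plate cutoff, the mean inhibition of test compounds on that plate plus 3 SD, cut at about 49% in these data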
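Test system: RD-HGA16 CHO cells with stable hTAAR1 and Gα16 / Probe or stimulus: EC80 β-phenethylamine stimulus / Times: seeding 17-24 h prior, 75-min 37 °C, 30-min RT dye loading / Detection: Fluo-8 calcium-sensitive fluorescence / Read-out basis: % inhibition scaled between DMSO and EC80 PEA controls / Repeats: singlicate, one well per test compound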
OX1R antag-1: OX1R (HCRTR1) antagonists, primary screen, fluorescence, CHO/OX1R cells, Fluo-8 calcium, orexin A; Fluo-8 calcium fluorescence; inhibition, % at 5 µM; actives 0.43% (n = 330,000);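 active means inhibition above its plate's threshold, mean inhibition of all tested compounds on the plate plus 3 SD, cut at about 37% in these data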
Target sequence (O43613 whole entry, looked up): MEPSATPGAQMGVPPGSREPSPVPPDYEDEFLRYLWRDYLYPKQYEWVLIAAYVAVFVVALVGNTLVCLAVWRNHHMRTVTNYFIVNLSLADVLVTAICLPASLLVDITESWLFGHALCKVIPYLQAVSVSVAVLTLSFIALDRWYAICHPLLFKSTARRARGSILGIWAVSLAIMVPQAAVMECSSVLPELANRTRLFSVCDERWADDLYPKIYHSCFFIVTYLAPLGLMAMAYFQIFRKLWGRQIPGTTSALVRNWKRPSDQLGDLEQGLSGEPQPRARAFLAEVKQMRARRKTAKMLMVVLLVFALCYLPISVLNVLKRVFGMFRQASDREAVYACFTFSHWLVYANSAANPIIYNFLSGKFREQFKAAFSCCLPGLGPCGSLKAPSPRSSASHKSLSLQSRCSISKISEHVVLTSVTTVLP
OX1R antag-2: antagonists of human orexin 1 receptor (OX1R) | OX1R-expressing cells, FRET antagonist read-out | inhibition, % at 6.6 µM | Orexin/Hypocretin receptor type 1 (Homo sapiens), O43613 | actives 1.8% (n = 330,000); in the data active means inhibition mostly above about 38%, no sharp cut-off; inactive means mostly below about 40%
CHO parental Ca: ATP-evoked calcium signal inhibitors, parental CHO, primary screen, counter-screen for OX1R antagonist project, cell-based, fluorescence, Fluo-8 calcium dye; parental CHO-K1, ATP-induced calcium, Fluo-8 fluorescence; inhibition, % at 5.6 µM; actives 0.63% (n = 330,000); AID 463079, 2010;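 active means inhibition above that plate's mean sample inhibition plus 3 SD, cut at about 26% in these data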
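Material – parental CHO cells · Reagent – ATP stimulus · Compound – single nominal dose of 5.6 µM per compound · Detection – Fluo-8 fluorescence · Read-out basis – percent inhibition of calcium signal · Controls – ATP-challenged DMSO wells low, unchallenged DMSO wells high · Repeats – no replicates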
Each line names hits and unclear results; the compound was inactive in the other large screens.

O=C(CSc1nc2ccccc2s1)N1c2ccccc2Sc2ccc(Cl)cc21	OX1R antag-2 45
O=C(c1ccc([N+](=O)[O-])cc1)N(c1ccccn1)c1ccccn1	OX1R antag-2 74.3
COc1ccc(N2CCN(S(=O)(=O)c3ccc4c(c3)CCCC4)CC2)c([N+](=O)[O-])c1	OX1R antag-2 37
O=C(O)[C@@H]1CCCN1S(=O)(=O)c1cccc2cccnc12	none
COc1ccc(CN([C@H](C)CO)S(=O)(=O)N(Cc2ccccc2)[C@H](CO)C(C)C)cc1	none
CC(=O)NC(c1cc(Cl)c2ccccc2c1O)C(C)C (stereo not given)	OX1R antag-2 40
Cc1cc2nsnc2c(S(=O)(=O)N2CCN(C)CC2)c1C	OX1R antag-2 42
Cc1ccc(C)c(-c2cc(C(=O)NCc3cccs3)c3ccccc3n2)c1	TAAR1 antagonist 49
Cc1ccc(C)c(Sc2ccc(NC(=O)CCN3C(=O)NC4(CCCC4)C3=O)cc2)c1	OX1R antag-1 60, CHO parental Ca 63
Cc1c(NC(=O)/C(C#N)=C/c2ccc(-c3ccc(Cl)c(Cl)c3)o2)c(=O)n(-c2ccccc2)n1C	none
CC(=O)C[C@@H](O)CC(=O)[C@@H]1OC(=O)CCCCCc2ccccc21	none
COc1ccccc1C(=O)Nc1ccc2c3c(cccc13)CC2	OX1R antag-2 61
Cc1c(O)cc2c(c1O)C(=O)CC(c1ccccc1)O2 (stereo not given)	OX1R antag-1 105.1, CHO parental Ca 100.1
Cc1c(NC(=S)N/N=C/c2ccc(Br)cc2)c(=O)n(-c2ccccc2)n1C	none
O=C(OCc1cc(=O)n2c(n1)sc1ccccc12)c1ccc(O)cc1O	OX1R antag-2 63
O=C(C[n+]1ccccc1)N/N=C/c1cc(Br)ccc1F	none
O=C(NCc1ccccn1)c1c(-c2ccccc2)sc2ccccc12	none
CC[C@@H](NCCCn1cnc2c(SC)ncnc21)c1ccccc1	none (no result: NTR1 ag, OX1R antag-1, OX1R antag-2, CHO parental Ca)
CNC(=O)C1CC(=O)N(c2ccc(OCC(=O)Nc3ccc(OC)cc3)cc2)C1 (stereo not given)	none
COc1ccccc1C(=O)Nc1cccc2c1CCCC2	OX1R antag-2 27
CC1(C)N=c2ccc([N+](=O)[O-])c(N)c2=[N+]1[O-]	OX1R antag-2 75
CCN(CC)CCNC(=O)c1ccc(NC(=O)c2cccc(S(=O)(=O)N3c4ccccc4CC3C)c2)cc1 (stereo not given)	none
c1ccc(CNc2nc(NCc3ccccc3)c3sccc3n2)cc1	TAAR1 agonist 74, TAAR1 antagonist 104 (no result: NTR1 ag, OX1R antag-1, OX1R antag-2, CHO parental Ca)
O=C(CCNS(=O)(=O)c1ccccc1)NNC(=O)C1COc2ccccc2O1 (stereo not given)	none
Brc1ccc(CN2CCN(c3ncc(Cc4ccccc4)cn3)CC2)cc1	none (no result: NTR1 ag, OX1R antag-1, OX1R antag-2, CHO parental Ca)
CCc1nc(SCC(=O)N2CCCc3ccccc32)c2oc3ccccc3c2n1	OX1R antag-2 48.4
COc1ccc(-c2cc(C3CCN(c4ccc(C(C)=O)cc4[N+](=O)[O-])CC3)[nH]n2)cc1	CHO parental Ca 50
CCOc1ccc(S(=O)(=O)Nc2cnc3ccccc3c2)cc1	CHO parental Ca 34.9
COc1cc(/C=C2\SC(=S)N(Nc3ccccc3)C2=O)ccc1O	TAAR1 agonist 54.4, TAAR1 antagonist 56.6, CHO parental Ca 42.4
COc1cccc(OC)c1C(=O)Nc1cc(Cl)ccc1N1CCOCC1	OX1R antag-2 53
COc1ccc(/C=C/C(=O)OCC(=O)NC(C)CCc2ccccc2)cc1 (stereo not given)	none
Cc1cccc(C(CC(=O)NCc2ccco2)c2ccccc2)c1O (stereo not given)	none
O=c1c(/C=N/O)c(Nc2ccccc2)nc2ccccn12	OX1R antag-2 73
O=c1nccc(N/N=C/c2ccccc2O)[nH]1	TAAR1 agonist 38 (no result: OX1R antag-1, OX1R antag-2, CHO parental Ca)
